Reference: ChEMBL document CHEMBL1127684, “Enkephalin analogs as systemically active antinociceptive agents: O- and N-alkylated derivatives of the dipeptide amide L-2,6-dimethyltyrosyl-N-(3-phenylpropyl)-D-alaninamide” (J Med Chem, 1994)
The source made the active and inactive calls. The rule behind the calls is not given here.

How the values were obtained:
[1] = molecular target: T1, Delta-type opioid receptor (Rattus norvegicus, UniProt P33533); assay: Displacement of [3H]DSLET from rat brain membrane delta opioid receptor
In short: (§1)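 Forebrain membranes from male Sprague-Dawley rats (150–300 g, cerebellum and hindbrain removed), washed and preincubated 1 h at 25 °C. Binding run in triplicate at 37 °C in 50 mM Tris/HCl pH 7.4, ~1 mg/mL protein, [3H]DSLET 1.0 nM, with varying compound concentrations. Nonspecific binding defined with 10 μM levorphanol. IC50 taken from log-logit plots of concentration vs percent displacement.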

Mus musculus [2] = assay: Effective dose administered subcutaneously in mouse writhing assay; No significant inhibition at 10 mg/kg, the highest dose tested; format: functional, organism-based; set-up: dose 10 mg/kg
In short: (§2)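 Mouse phenylbenzoquinone-induced abdominal stretch (writhing) assay with subcutaneous dosing. […] 10 mg/kg was the highest dose tested.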

Mus musculus [3] = assay: Effective dose administered intragastricly in mouse writhing assay; No significant inhibition at 10 mg/kg, the highest dose tested; format: functional, organism-based; set-up: dose 10 mg/kg
Mu-type opioid receptor [4] = molecular target: T2, Mu-type opioid receptor (Rattus norvegicus, UniProt P33535); assay: Affinity for mu opioid receptor was measured by displacement of tritiated DAMGO from rat brain membranes; format: cell membranes, Membrane
In short: (§3)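 Forebrain membranes from male Sprague-Dawley rats (150–300 g, cerebellum and hindbrain removed), washed and preincubated 1 h at 25 °C. Binding run in triplicate at 37 °C in 50 mM Tris/HCl pH 7.4, ~1 mg/mL protein, [3H]DAMGO 2.0 nM, with varying compound concentrations. Nonspecific binding defined with 10 μM levorphanol. IC50 taken from log-logit plots of concentration vs percent displacement.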

Opioid receptor = Opioid receptor (Rattus norvegicus, UniProt P33533+P34975+P33535); assay: Affinity for the opioid receptor by displacement of tritiated naloxone from rat brain membranes.; format: cell membranes, Membrane
In short: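 Rat brain membranes with the cerebellum removed. Competition against [3H]naloxone as a nonselective opioid label, with the radioligand at or near its Kd. Reported as IC50 (nM).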

Mus musculus [5] = assay: Effective dose administered intragastricly in mouse writhing assay; format: functional; settings: po
[6] = molecular target: Kappa-type opioid receptor (Rattus norvegicus, UniProt P34975); assay: Inhibitory concentration was evaluated against kappa opioid receptor by displacement of tritiated U-69593 from rat brain membranes; format: cell membranes, Membrane
Mus musculus [7] = assay: Effective dose administered subcutaneously in mouse writhing assay; format: functional; in short: as §2
Mu-type opioid receptor [8] = molecular target: T2, Mu-type opioid receptor; assay: Inhibitory concentration was evaluated against mu opioid receptor by the displacement of tritiated DAMGO from rat brain membranes; format: cell membranes, Membrane; in short: as §3
[9] = molecular target: T1, Delta-type opioid receptor; assay: (§4) Inhibitory concentration was evaluated against delta opioid receptor by the displacement of tritiated DSLET from rat brain membranes; format: cell membranes, Membrane; in short: as §1
Mus musculus [10] = assay: Effective dose administered subcutaneously in mouse writhing assay; not significant; format: functional, organism-based; in short: as §2
[11] = molecular target: T1, Delta-type opioid receptor; assay: as §4; format: functional, cell membranes, Membrane; in short: as §1
[12] = Mus musculus, sc, read-out: ED50

T2 sequence (P33535 whole entry): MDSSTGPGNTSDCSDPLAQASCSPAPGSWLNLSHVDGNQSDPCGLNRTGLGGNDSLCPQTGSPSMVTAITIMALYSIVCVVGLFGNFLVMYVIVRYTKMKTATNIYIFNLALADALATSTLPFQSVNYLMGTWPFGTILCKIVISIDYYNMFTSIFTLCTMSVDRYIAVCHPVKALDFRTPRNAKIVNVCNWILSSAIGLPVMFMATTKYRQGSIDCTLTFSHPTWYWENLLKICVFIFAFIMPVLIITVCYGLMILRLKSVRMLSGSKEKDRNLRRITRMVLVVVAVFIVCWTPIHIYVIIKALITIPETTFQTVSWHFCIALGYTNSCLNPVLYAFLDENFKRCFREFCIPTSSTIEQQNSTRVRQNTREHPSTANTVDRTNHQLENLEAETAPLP
T1 sequence (P33533 whole entry): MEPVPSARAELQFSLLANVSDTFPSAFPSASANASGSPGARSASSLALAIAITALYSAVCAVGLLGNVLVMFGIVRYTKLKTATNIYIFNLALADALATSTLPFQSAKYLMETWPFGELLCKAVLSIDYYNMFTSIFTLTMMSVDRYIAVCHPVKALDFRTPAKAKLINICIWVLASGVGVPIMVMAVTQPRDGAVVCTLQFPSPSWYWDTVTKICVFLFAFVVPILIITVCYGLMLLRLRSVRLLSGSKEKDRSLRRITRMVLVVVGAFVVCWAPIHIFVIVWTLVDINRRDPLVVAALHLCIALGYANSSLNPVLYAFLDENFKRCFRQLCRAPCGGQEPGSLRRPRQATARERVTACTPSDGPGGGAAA
Chain of Kappa-type opioid receptor (P34975 whole entry): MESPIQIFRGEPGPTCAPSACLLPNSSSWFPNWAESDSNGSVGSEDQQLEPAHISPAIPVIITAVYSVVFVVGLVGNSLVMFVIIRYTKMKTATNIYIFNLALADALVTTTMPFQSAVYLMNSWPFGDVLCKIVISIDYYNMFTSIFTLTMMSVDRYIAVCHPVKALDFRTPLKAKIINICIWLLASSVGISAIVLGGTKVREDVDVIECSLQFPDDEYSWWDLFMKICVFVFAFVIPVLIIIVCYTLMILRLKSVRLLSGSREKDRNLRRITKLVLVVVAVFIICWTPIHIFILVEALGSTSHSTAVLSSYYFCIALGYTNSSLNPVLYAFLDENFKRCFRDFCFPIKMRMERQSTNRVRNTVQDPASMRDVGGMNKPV

| Compound | IC50 [1] [µM] | ED50 (Mus musculus [2]) | ED50 (Mus musculus [3]) | IC50 (Mu-type opioid receptor [4]) [µM] | IC50 (Opioid receptor) [µM] | ED50 (Mus musculus [5]) [mg/kg] | ED50 (Mus musculus [7]; [12]) [mg/kg] | also measured |
| --- | --- | --- | --- | --- | --- | --- | --- | --- |
| Cc1cc(OCc2ccc(C#N)cc2)cc(C)c1CC(N)C(=O)N[C@H](C)C(=O)NCCCc1ccccc1 (some centres not stated) | > 1 | inactive | inactive | 0.0286 | 0.017 | – | – | – |
| Cc1cc(OCc2ccccc2)cc(C)c1C[C@H](N)C(=O)N[C@H](C)C(=O)NCCCc1ccccc1 | 0.055 | – | – | 0.004 | 0.36 | 2.4 | 1.8 | IC50 [6]: 2.52 µM; IC50 (Mu-type opioid receptor [8]): 0.00092 µM; IC50 [9]: 0.133 µM |
| COc1cc(C)c(C[C@H](N)C(=O)N[C@H](C)C(=O)NCCCc2ccccc2)c(C)c1 (stereo in doubt; 20c) | – | – | – | – | 0.42 | 2.7 | – | ED50 (Mus musculus [7]): 3.5 mg/kg |
| COc1cc(C)c(C[C@H](N)C(=O)N[C@H](C)C(=O)NCCCc2ccccc2)c(C)c1 (stereo in doubt; 20b) [listing 1 of 2 here] | – | – | inactive | – | – | – | – | – |
| Cc1cc(O)cc(C)c1CC(N)C(=O)N[C@H](C)C(=O)N(C)CCCc1ccccc1 (some centres not stated) | – | inactive | inactive | – | 0.3 | – | – | – |
| Cc1cc(OCc2ccc([N+](=O)[O-])cc2)cc(C)c1CC(N)C(=O)N[C@H](C)C(=O)NCCCc1ccccc1 (some centres not stated) | 0.127 | – | – | 0.0035 | 0.0029 | 6.8 | 2.3 | – |
| COc1cc(C)c(CC(N)C(=O)N[C@H](C)C(=O)NCCCc2ccccc2)c(C)c1 (some centres not stated) | – | – | – | – | 0.29 | 2.3 | 4.3 | – |
| Cc1cc(O)cc(C)c1C[C@H](N)C(=O)N(C)[C@H](C)C(=O)NCCCc1ccccc1 | 0.0044 | – | – | 0.0001 | – | 3.1 | 0.07 | IC50 [6]: 0.316 µM; IC50 (Mu-type opioid receptor [8]): 0.0002 µM; IC50 [9]: 0.008 µM |
| C=CCN(C(=O)[C@@H](N)Cc1c(C)cc(O)cc1C)[C@H](C)C(=O)NCCCc1ccccc1 | – | – | inactive | – | 0.28 | – | – | ED50 (Mus musculus [10]): inactive |
| CN[C@H](Cc1c(C)cc(O)cc1C)C(=O)N[C@H](C)C(=O)NCCCc1ccccc1 | – | inactive | inactive | – | 1.8 | – | – | – |
| COc1cc(C)c(C[C@H](N)C(=O)N[C@H](C)C(=O)NCCCc2ccccc2)c(C)c1 (stereo in doubt; 20b) [listing 2 of 2 here] | > 1 | – | – | 0.057 | 0.05 | – | – | IC50 [6]: 19.8 µM; ED50 (Mus musculus [7]): 0.7 mg/kg; IC50 (Mu-type opioid receptor [8]): 0.032 µM; IC50 [9]: 2.09 µM |
| CNC(Cc1c(C)cc(OCc2ccccc2)cc1C)C(=O)N[C@H](C)C(=O)NCCCc1ccccc1 (some centres not stated) | – | – | inactive | – | 0.053 | – | ~10 | – |
| Cc1cc(O)cc(C)c1CC(C)(N)C(=O)N[C@H](C)C(=O)NCCCc1ccccc1 (some centres not stated) | 0.064 | – | – | 0.002 | 0.15 | 3.7 | 3 | IC50 [6]: 1.38 µM; IC50 (Mu-type opioid receptor [8]): 0.0011 µM; IC50 [9]: 0.124 µM |
| Cc1ccccc1COc1cc(C)c(CC(N)C(=O)N[C@H](C)C(=O)NCCCc2ccccc2)c(C)c1 (some centres not stated) | – | inactive | inactive | – | – | – | – | – |
| Cc1cc(OCc2ccccc2)cc(C)c1C[C@@H](N)C(=O)N[C@H](C)C(=O)NCCCc1ccccc1 | – | – | – | – | 0.022 | 12.9 | 2.3 | IC50 [6]: 17.5 µM; IC50 (Mu-type opioid receptor [8]): 0.0447 µM; IC50 [9]: 1.8 µM |
| Cc1cc(OCc2ccc(C(C)(C)C)cc2)cc(C)c1CC(N)C(=O)N[C@H](C)C(=O)NCCCc1ccccc1 (some centres not stated) | – | inactive | inactive | – | 0.0005 | – | – | – |
| CN[C@@H](Cc1c(C)cc(O)cc1C)C(=O)N[C@H](C)C(=O)NCCCc1ccccc1 | – | inactive | inactive | – | 0.14 | – | – | – |
| Cc1cc(OCc2ccc(F)cc2)cc(C)c1CC(N)C(=O)N[C@H](C)C(=O)NCCCc1ccccc1 (some centres not stated) | 0.385 | – | inactive | 0.0175 | 0.018 | – | 2.7 | IC50 [6]: 10.8 µM; IC50 (Mu-type opioid receptor [8]): 0.00873 µM; IC50 [11]: 0.367 µM |
| C=CCOc1cc(C)c(CC(N)C(=O)N[C@H](C)C(=O)NCCCc2ccccc2)c(C)c1 (some centres not stated) | 0.6 | – | – | – | – | 14.9 | 12.4 | – |
| Cc1cc(O)cc(C)c1C[C@H](N)C(=O)N(CC1CC1)[C@H](C)C(=O)NCCCc1ccccc1 (stereo in doubt; 18c) [listing 1 of 2 here] | 0.409 | – | – | 0.0237 | – | – | – | – |
| Cc1cc(O)cc(C)c1CC(N)C(=O)N[C@H](C)C(=O)NCCCc1ccccc1 (some centres not stated) | 0.0086 | – | – | 0.0002 | 0.0001 | 2 | 0.5 | IC50 [6]: 0.221 µM; IC50 (Mu-type opioid receptor [8]): 0.00013 µM; IC50 [9]: 0.00957 µM |
| Cc1cc(O)cc(C)c1CC(N)C(=O)N(C)[C@H](C)C(=O)NCCCc1ccccc1 (some centres not stated) | – | – | – | – | 0.0006 | 1.3 | 1.7 | – |
| Cc1cc(O)cc(C)c1C[C@H](N)C(=O)N(CC1CC1)[C@H](C)C(=O)NCCCc1ccccc1 (stereo in doubt; 18b) [listing 1 of 2 here] | 0.0094 | – | – | 0.0004 | – | – | 0.5 | IC50 [6]: 1 µM; IC50 (Mu-type opioid receptor [8]): 0.0005 µM; IC50 [9]: 0.01 µM |
| Cc1cc(O)cc(C)c1C[C@H](N)C(=O)N(CC1CC1)[C@H](C)C(=O)NCCCc1ccccc1 (stereo in doubt; 18b) [listing 2 of 2 here] | – | – | inactive | – | – | – | – | – |
| CCOc1cc(C)c(CC(N)C(=O)N[C@H](C)C(=O)NCCCc2ccccc2)c(C)c1 (some centres not stated) | – | inactive | inactive | – | 0.13 | – | – | – |
| Cc1cc(O)cc(C)c1C[C@H](N)C(=O)N(CC1CC1)[C@H](C)C(=O)NCCCc1ccccc1 (stereo in doubt; 18c) [listing 2 of 2 here] | – | inactive | inactive | – | – | – | – | – |
| Cc1cc(OCc2ccc(C(=O)O)cc2)cc(C)c1C[C@H](N)C(=O)N[C@H](C)C(=O)NCCCc1ccccc1 | – | inactive | inactive | – | 0.083 | – | – | – |
| Cc1cc(OCc2ccc(C(=O)O)cc2)cc(C)c1CC(N)C(=O)N[C@H](C)C(=O)NCCCc1ccccc1 (some centres not stated) | 0.882 | inactive | inactive | 0.0123 | – | – | – | – |
| Cc1cc(O)cc(C)c1CC(N)C(=O)N(CC1CC1)[C@H](C)C(=O)NCCCc1ccccc1 (some centres not stated) | – | – | inactive | – | 0.01 | – | 2.4 | – |
| C=CCN(C(=O)C(N)Cc1c(C)cc(O)cc1C)[C@H](C)C(=O)NCCCc1ccccc1 (some centres not stated) | – | – | inactive | – | 0.0013 | – | 0.7 | – |
